Experimental findings from publication PMC5701743 (Nature, 2017) are described below.

Numbering of substitutions follows the chain as printed.

The target of one experiment is GDP-mannose transporter Vrg4 (Saccharomyces cerevisiae) (UniProt P40107). Put plainly: crystal structure.
Details: not given
In the case of “GDP-mannose transporter Vrg4 (from UniProt P40107 1-337) (natural protein)”, the stoichiometry N (in general, a count of units in the complex or per binding partner) worked out at 2.

Another experiment addresses T1, Vrg4 Tyr114Phe (Y114F) (Saccharomyces cerevisiae, UniProt P40107, Y114F).
T1 sequence (P40107 1-337 Y114F): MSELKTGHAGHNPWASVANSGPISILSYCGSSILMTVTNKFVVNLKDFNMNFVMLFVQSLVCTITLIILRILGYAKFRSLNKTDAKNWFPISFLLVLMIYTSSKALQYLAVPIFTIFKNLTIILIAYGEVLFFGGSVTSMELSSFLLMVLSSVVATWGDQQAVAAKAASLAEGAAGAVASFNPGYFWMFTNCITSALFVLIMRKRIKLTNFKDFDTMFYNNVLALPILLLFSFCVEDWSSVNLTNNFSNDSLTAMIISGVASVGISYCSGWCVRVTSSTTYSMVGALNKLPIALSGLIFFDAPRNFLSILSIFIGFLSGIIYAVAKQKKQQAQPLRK
Put plainly: IC50 curves, Vrg4 Tyr114Phe variant proteoliposomes. Conditions: Tyr114Phe versus wild type. It counts as biochemical. A digest of the protocol: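 Wild-type or mutant Vrg4 was purified in DM and reconstituted at 80:1 lipid:protein into yeast polar lipid proteoliposomes. Reconstituted protein was matched by SDS-PAGE densitometry. Liposomes were substrate-loaded by freeze-thaw and extrusion. Uptake was started by adding 4 μg protein equivalent to 50 μl buffer (20 mM Hepes pH 7.5, 50 mM KCl, 2 mM MgSO4) with 0.5 μM 3H-GMP, then filtered and counted. IC50 from curves, mean of three independent experiments, s.d.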
Turning to `Nc1nc2c(ncn2[C@@H]2O[C@H](COP(=O)(O)OP(=O)(O)O[C@H]3O[C@H](CO)[C@@H](O)[C@H](O)[C@@H]3O)[C@@H](O)[C@H]2O)c(=O)[nH]1` [GDP-M, GDP-mannose], the “Affinity relative to wild type” value was “reduced the affinity”.

Turning to `Nc1nc2c(ncn2[C@@H]2O[C@H](COP(=O)(O)O)[C@@H](O)[C@H]2O)c(=O)[nH]1` [GMP, guanine monophosphate], the “Affinity relative to wild type” value is “reduced the affinity”.

The next experiment addresses T2, Vrg4 (Saccharomyces cerevisiae, UniProt P40107).
T2 sequence (P40107 1-337): T1 sequence (P40107 1-337 Y114F) with F114Y
Test: not given
It counts as biochemical. The settings on record: internal substrate; 0.5 μM 3H-GMP outside. In a few lines: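 Yeast Vrg4-GFP-His was galactose-induced, IMAC-purified in DDM, and then in DM reconstituted by dilution into yeast polar lipid vesicles at 80:1 lipid:protein and dialysed. Internal substrate was loaded by six freeze-thaw cycles and 0.4 μm extrusion. 4 μg protein was added to 50 μl of 20 mM Hepes pH 7.5, 50 mM KCl, 2 mM MgSO4 with 0.5 μM 3H-GMP. Samples were filtered, washed with cold water and scintillation-counted. ≥4 repeats, mean ± S.D.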
As for `Nc1ncnc2c1ncn2[C@@H]1O[C@H](COP(=O)(O)O)[C@@H](O)[C@H]1O` [AMP, adenine monophosphate], the “Transport driven by substance inside the liposome” value (“Transport driven” below) is given as “poor transport”.

Consider `Nc1ccn([C@@H]2O[C@H](COP(=O)(O)O)[C@@H](O)[C@H]2O)c(=O)n1` [CMP, cytosine monophosphate], for which the “Transport driven” value is recorded as “no significant transport”.

In the case of `Nc1nc2c(ncn2[C@@H]2O[C@H](COP(=O)(O)OP(=O)(O)OP(=O)(O)O)[C@@H](O)[C@H]2O)c(=O)[nH]1` [GTP], the “Transport driven” value is “cannot be driven”.

Another experiment has as its target T3, wild type Vrg4 (Saccharomyces cerevisiae, UniProt P40107).
T3 sequence (P40107 1-337): T1 sequence (P40107 1-337 Y114F) with F114Y
Put plainly: Competition / IC50 of 3H-GMP uptake into wild type Vrg4 proteoliposomes. The experiment is classed as biochemical. The settings on record: competition assay, n=4.
As for `C[C@@H]1O[C@H](OP(=O)(O)OP(=O)(O)OC[C@H]2O[C@@H](n3cnc4c(=O)[nH]c(N)nc43)[C@H](O)[C@@H]2O)[C@@H](O)[C@H](O)[C@@H]1O` [GDP-F, GDP-fucose], the “Competition of transport (recognition by the binding site)” value (from here on “Competition of transport”) was “can also compete”.

In the case of `Nc1nc2c(ncn2[C@@H]2O[C@H](COP(=O)(O)OP(=O)(O)O[C@H]3O[C@H](CO)[C@@H](O)[C@H](O)[C@@H]3O)[C@@H](O)[C@H]2O)c(=O)[nH]1` [GDP-M, GDP-mannose], the “Competition of transport” value is on record as “most effective competitors of transport”.

On to `Nc1nc2c(ncn2[C@@H]2O[C@H](COP(=O)(O)OP(=O)(O)O)[C@@H](O)[C@H]2O)c(=O)[nH]1` [GDP], for which the “Competition of transport” value was “can also compete”.

As for `Nc1nc2c(ncn2[C@@H]2O[C@H](COP(=O)(O)O)[C@@H](O)[C@H]2O)c(=O)[nH]1` [GMP, guanine monophosphate], the “Competition of transport” value is recorded as “most effective competitors of transport”.

Turning to `Nc1nc2c(ncn2[C@@H]2O[C@H](COP(=O)(O)OP(=O)(O)O[C@H]3O[C@H](CO)[C@@H](O)[C@H](O)[C@H]3O)[C@@H](O)[C@H]2O)c(=O)[nH]1` [GTP-G, GDP-glucose], the “Competition of transport” value was “can also compete”.

Consider `O=P(O)(O)OP(=O)(O)O` [Pyrophosphate], for which the “Competition of transport” value is recorded as “cannot inhibit”.

For the molecule `Nc1nc2c(ncn2[C@@H]2O[C@@H]3COP(=O)(O)O[C@H]3[C@H]2O)c(=O)[nH]1` [cyclic GMP], the “Competition of transport” value is “very poorly recognised”.

Regarding `Nc1nc2c(ncn2[C@@H]2O[C@H](CO)[C@@H](O)[C@H]2O)c(=O)[nH]1` [guanosine], the “Competition of transport” value is “very poorly recognised”.
